The results in this text go back to ChEMBL document CHEMBL1133766, “Enkephalin glycopeptide analogues produce analgesia with reduced dependence liability” (J Med Chem, 2000).

Molecules are shown by their SMILES.

Test [1] has as its system Rattus norvegicus. The test can be described thus: Amount of the drug required to produce 50% antinociception when administered intraperitoneally; value ranges from 11.8-18.0. The class given is functional. In short, it runs like this:
(§1)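 55 °C tail-flick test after a single injection by the route named in the line, with graded doses giving a dose-response. % antinociception = 100 × [test latency − control latency]/[15 − control latency]. A50 is the amount of drug giving 50% antinociception, derived from the dose-response curve.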

Test [2] relates to Rattus norvegicus. Kind of test: Amount of the drug required to produce 50% antinociception when administered intravenously; value ranges from 4.9-7.9. The class given is functional. In short, it runs like this: as §1
In test [3] the test system is Rattus norvegicus. Kind of test: Amount of the drug required to produce 50% antinociception when administered subcutaneously; value ranges from 10.2-17.0. The class given is functional. In short, it runs like this: as §1
The test system of test [4] is Rattus norvegicus. The test can be described thus: Amount of the drug required to produce 50% antinociception when administered intracerebroventricularly; value ranges from 1.8-4.2. The class given is functional. In short, it runs like this:
as §1

Another test addresses Mu-type opioid receptor (Homo sapiens, UniProt P35372). Kind of test: Binding affinity towards Opioid receptor mu 1 was evaluated.
Test [5] in a line: (§2) Opioid receptor activity was evaluated using guinea pig ileum (GPI) assay. The class given is tissue-based. As to conditions: Cavia porcellus.
The next test addresses Opioid receptor (Mus musculus, UniProt P42866+P32300+P33534). The test can be described thus: (§3) Opioid receptor activity was evaluated using mouse vas deferens (MVD) assay. Format: tissue-based.
The target in test [6] is Delta-type opioid receptor (Homo sapiens, UniProt P41143). The test can be described thus: Binding affinity towards Opioid receptor delta 1 was evaluated.
For the next test, the species on record is Mus musculus. The description is as §3. Format: functional, organism-based.
Test [7] is described as follows: as §2. The class given is functional, tissue-based. As to conditions: Cavia porcellus.
The test system of test [8] is Rattus norvegicus. The test can be described thus: Amount of the drug required to produce 50% antinociception when administered subcutaneously; value ranges from 4.9-10.00. Format: functional. In short, it runs like this:
as §1

Test [9] has as its system Rattus norvegicus. Kind of test: Amount of the drug required to produce 50% antinociception when administered intravenously; value ranges from 8.5-15.2. Format: functional. In short, it runs like this:
as §1

Test [10] relates to Rattus norvegicus. The test can be described thus: Amount of the drug required to produce 50% antinociception when administered intracerebroventricularly; value ranges from 0.01-0.04. The class given is functional. In short, it runs like this:
as §1

For test [11], the system named is Rattus norvegicus. The test can be described thus: Amount of the drug required to produce 50% antinociception when administered intraperitoneally; value ranges from 21.2-55.5. The class given is functional. In short, it runs like this: as §1
The subject of test [12] is Rattus norvegicus. Kind of test: Amount of the drug required to produce 50% antinociception when administered intraperitoneally; value ranges from 124.0-151.8. The class given is functional. In short, it runs like this:
as §1

The test system of test [13] is Rattus norvegicus. Kind of test: Amount of the drug required to produce 50% antinociception when administered subcutaneously; value ranges from 15.9-26.0. Format: functional. In short, it runs like this: as §1
For test [14], the system named is Rattus norvegicus. The test can be described thus: Amount of the drug required to produce 50% antinociception when administered intracerebroventricularly; value ranges from 0.05-0.09. The class given is functional. In short, it runs like this: as §1
Test [15] has as its system Rattus norvegicus. Kind of test: Amount of the drug required to produce 50% antinociception when administered intravenously; value ranges from 35.4-60.7. Format: functional. In short, it runs like this: as §1

Mu-type opioid receptor, sequence (P35372 whole entry): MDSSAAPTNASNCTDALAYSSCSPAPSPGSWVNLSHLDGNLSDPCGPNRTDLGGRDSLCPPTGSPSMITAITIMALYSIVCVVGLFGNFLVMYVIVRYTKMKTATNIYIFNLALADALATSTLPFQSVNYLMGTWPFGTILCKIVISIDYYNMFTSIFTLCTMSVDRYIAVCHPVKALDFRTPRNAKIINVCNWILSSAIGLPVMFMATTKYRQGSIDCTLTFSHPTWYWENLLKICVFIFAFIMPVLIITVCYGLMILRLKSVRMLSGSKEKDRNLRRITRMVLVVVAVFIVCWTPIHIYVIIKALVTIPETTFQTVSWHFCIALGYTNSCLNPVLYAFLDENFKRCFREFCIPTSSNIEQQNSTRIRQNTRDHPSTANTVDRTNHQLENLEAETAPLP
Delta-type opioid receptor, sequence (P41143 whole entry): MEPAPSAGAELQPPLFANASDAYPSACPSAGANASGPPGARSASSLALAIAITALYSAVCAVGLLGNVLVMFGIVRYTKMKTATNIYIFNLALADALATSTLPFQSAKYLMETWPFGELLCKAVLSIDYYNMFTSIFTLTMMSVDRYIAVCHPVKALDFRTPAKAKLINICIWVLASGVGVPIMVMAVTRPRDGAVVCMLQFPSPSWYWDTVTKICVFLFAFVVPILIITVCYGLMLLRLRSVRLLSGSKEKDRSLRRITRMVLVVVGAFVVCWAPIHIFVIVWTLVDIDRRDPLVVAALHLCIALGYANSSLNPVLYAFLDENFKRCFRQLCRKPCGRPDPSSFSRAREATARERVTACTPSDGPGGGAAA

On to `CN1CC[C@]23c4c5ccc(O)c4O[C@H]2[C@@H](O)C=C[C@H]3[C@H]1C5` [MORPHINE], for which the A50 with Rattus norvegicus [1] is 14.6 mM/kg; in the test on Rattus norvegicus [2], 6.3 mM/kg; in the test with Rattus norvegicus [3], 13.2 mM/kg; in the test with Rattus norvegicus [4], 2.7 nM.
As a reminder, the IC50 is the concentration at which inhibition is half-maximal. The low end stands for greater potency, the high end for weaker potency. Turning to `CC(C)C[C@H](NC(=O)[C@H](Cc1ccccc1)NC(=O)CNC(=O)[C@H](NC(=O)[C@@H](N)Cc1ccc(O)cc1)[C@H](C)O)C(=O)N[C@@H](CO)C(N)=O` [listing 1 of 2 here], the IC50 on Mu-type opioid receptor was found to be 4 nM; in test [5] it was 25 nM; at Opioid receptor it was 2.7 nM; in [6], 2.4 nM.
On to `CC(C)C[C@H](NC(=O)[C@H](Cc1ccccc1)NC(=O)CNC(=O)[C@H](NC(=O)[C@@H](N)Cc1ccc(O)cc1)[C@H](C)O)C(=O)N[C@@H](CO[C@H]1O[C@@H](CO)[C@H](O)[C@@H](O)[C@H]1O)C(N)=O` [listing 1 of 2 here], for which the IC50 was found to be 8.2 nM on Mu-type opioid receptor, 1.6 nM in the test listed under Mus musculus, 3.4 nM in test [6] and 33.8 nM in test [7].
Take `CC(C)C[C@H](NC(=O)[C@H](Cc1ccccc1)NC(=O)CNC(=O)[C@H](NC(=O)[C@@H](N)Cc1ccc(O)cc1)[C@H](C)O)C(=O)N[C@@H](CO[C@H]1O[C@@H](CO)[C@H](O)[C@@H](O)[C@H]1O)C(N)=O` [listing 2 of 2 here]: the A50 in the test on Rattus norvegicus [8] amounted to 7.2 mM/kg; with Rattus norvegicus [9], 11.4 mM/kg; with Rattus norvegicus [10], 0.02 nM; in the test on Rattus norvegicus [11] it was 34.3 mM/kg.
With `CC(C)C[C@H](NC(=O)[C@H](Cc1ccccc1)NC(=O)CNC(=O)[C@H](NC(=O)[C@@H](N)Cc1ccc(O)cc1)[C@H](C)O)C(=O)N[C@@H](CO)C(N)=O` [listing 2 of 2 here], the A50 is 137.2 mM/kg in the test on Rattus norvegicus [12], 20.3 mM/kg in the test on Rattus norvegicus [13], 0.07 nM in the test on Rattus norvegicus [14] and 46.4 mM/kg in the test with Rattus norvegicus [15].
